SENP1 inh: blocks the human SENP1 SUMO protease catalytic domain. inhibition, % at 10 µM. 0.21% of 360,000 active. Q9P0U3. recombinant SENP1 catalytic domain, CyPet-SUMO1-YPet FRET cleavage;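 active means inhibition at least 30% at 10 µM, raw YFP signal under a set limit, fluorescence ratio 0.5 to 1.5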;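 further: 0% = enzyme with DMSO and 100% = no enzyme wells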
Target sequence (Q9P0U3 419-644 limits assumed): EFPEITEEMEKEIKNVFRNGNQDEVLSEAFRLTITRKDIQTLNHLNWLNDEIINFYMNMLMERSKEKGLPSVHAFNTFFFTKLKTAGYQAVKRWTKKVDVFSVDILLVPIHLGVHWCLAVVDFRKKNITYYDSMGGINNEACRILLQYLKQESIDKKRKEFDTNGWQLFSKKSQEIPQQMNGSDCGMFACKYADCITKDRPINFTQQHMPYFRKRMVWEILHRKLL
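Test system: recombinant human SENP1 catalytic domain, His6-tagged / Medium: pH 8 Tris buffer with EDTA, NaCl, BME, BSA, NP40, catalase / Also added: SUMO1 FRET substrate flanked by Cypet and Ypet, 25 nM / Times: 50 min reaction at room temperature / Signal: FRET, CFP and YFP emission / Control set: no-enzyme low control and enzyme-plus-DMSO high control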
MIN6 prolif: MIN6 beta-cell proliferation induction | MIN6 cells proliferation, ATPlite luminescence, 48 h; cells starved in 0.2% serum; 100% = growth in 10% serum | proliferation, % at 10 µM | 0.29% of 330,000 active;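 active means compounds whose signal lies at least 3.5 SD above the mean of all wells on their plate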;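 further: 0% = DMSO-treated cells in low-serum medium and 100% = 10% serum control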
MT1-MMP act inh: inhibitors of human MT1-MMP activation | HT1080 RFP-PRO-GFP cells, GFP/RFP ratio fluorescence, overnight; percent of plate control window, DMSO zero | GFP/RFP ratio change, % at 20 µM | 0.061% of 360,000 active;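 active means GFP/RFP ratio change of at least 30% with cell ATP level not reduced by more than half and red fluorescence within 50% of control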
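Assay system: RFP-PRO-GFP reporter HT1080 cells; read-out basis: GFP/RFP fluorescence ratio; benchmarks: DMSO wells and RFP-L50D-GFP cells; doses: 20 µM single dose, 1% DMSO; schedule: overnight cell settling, then overnight compound exposure, 37 °C, 5% CO2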
NRP1-CendR mod: modulators of CendR peptide binding to human neuropilin-1; FAM-RPARPAR peptide binding to NRP-1, fluorescence polarization; inhibition, % at 25 µM; 0.85% of 360,000 active;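 active means inhibition or corrected inhibition above about 18%, plus a signal ratio from 0.5 to 1.5, limit read from the data, passing the limit was not always enough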
DAGLB inhibitor: blocks human DAGLB lipase activity; Q8NCG7; HEK293T DAGLB membrane lysate, EnzChek fluorogenic substrate; inhibition, % at 5.17 µM; 0.059% of 340,000 active; AID 504411; in the data active means inhibition above about 34%;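 further: 0% = enzyme with vehicle and 100% = wells lacking enzyme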
Myeloid diff 2: myeloid differentiation induction; ER-HoxA9 myeloid progenitors, lysozyme-GFP differentiation, flow cytometry; calls only at 10 µM; 1% of 360,000 active; AID 624256;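 active means normalized GFP-positive differentiation at or above the plate's own cutoff, the solvent-only control mean plus 3 SD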;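 further: cells exposed to compound for four days before flow analysis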
Myeloid diff: myeloid differentiation induction; shares compounds with Myeloid diff 2; ER-HoxA9 myeloid progenitors, GFP/Mac1 double-positive flow; calls only; 2% of 2,300 active; AID 651706;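 active means share of green or green-and-red cells above 9 and 9% in run 1 or 4 and 3% in run 2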
GFP autofluor: counter-screen for myeloid differentiation promoters: compound fluorescence. ER-HoxA9 myeloid progenitors, no estrogen, GFP autofluorescence flow cytometry; vehicle wells 0%, positive control 100%. fluorescence response, % (concentration not given with the values). shares compounds with Myeloid diff 2. AID 651707. 7.4% of 2,300 active;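 active means over 5% cells positive for green fluorescent reporter, or over 2% positive for both it and APC stain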;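 further: range taken on the double positive population between DMSO and positive control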
Numbers without * were called inactive; i = inactive; · = no result given; + = active, no number. A selection: hits, their analogues and other compounds. The true share with any hit is near 2.4%.

SMILES	SENP1 inh	MIN6 prolif	MT1-MMP act inh	NRP1-CendR mod	DAGLB inhibitor	Myeloid diff 2	Myeloid diff	GFP autofluor
Oc1cc(-c2ccncc2)cc2cccnc12	3	-6	-12	0	2	+	i	0
COc1ccc(/C=C/C(=O)NCCC(=O)N2CCCN(C)CC2)cc1	0	-5	3	2	0	i	i	0
CCOC(=O)C1CCN(C(=O)COC(=O)/C=C/c2ccc([N+](=O)[O-])cc2)CC1	3	-3	3	15	0	i	i	2
COC(=O)C1CCCN1S(=O)(=O)c1ccccc1NC(=O)c1cc(OC)c(OC)c(OC)c1 (stereo unspecified)	1	-1	1	3	-2	i	·	·
CCOc1ccc(C(=O)Nc2cccc(-c3nc4cccnc4o3)c2)cc1Cl	2	-5	·	6	1	+	i	0
COc1ccc(CN(C(=O)CN2C(=O)COc3ccccc32)C2CCCC2)c(OC)c1	1	-2	-4	6	-5	i	i	0
COc1cccc(C(O)c2nc(-c3cccc(CO)c3)cs2)c1 (stereo unspecified)	1	·	3	-8	·	i	·	·
CCOP(=O)(OCC)C(NC(=O)Nc1ccc(C)cc1)C(N)=O (stereo unspecified)	0	3	1	4	·	+	i	0
NC(=O)c1ccsc1NC(=O)CCS(=O)(=O)c1ccc(F)cc1	-12	-5	-4	10	1	+	i	0
COc1ccc(-n2ncc3c(=O)n(CC(=O)NC(C)C)cnc32)cc1	-1	-1	0	3	-1	i	·	·
CCCNC(=O)NC(=O)CSc1nc2ccccc2n1CC(C)C	-2	1	-4	1	0	i	i	0
COc1ccc(N(C(=O)CNC(=O)c2ccco2)C(C(=O)NC2CCCC2)c2ccco2)cc1 (stereo unspecified)	-2	-1	0	-2	-1	i	·	·
CN(C)c1ncnc2c1ncn2[C@H]1CN(CCN2CCOCC2)C[C@@H](CO)O1	-1	·	2	8	·	i	·	·
COc1cccc(CNc2nc3cc(-c4cscc4C)sc3c(=O)n2C)c1	-1	·	6	0	·	i	·	·
COc1cc(NC(=O)CCc2nnc3ccc(N4CCCC4)nn23)cc(OC)c1OC	1	1	0	11	1	i	·	·
CCc1ccc(/C=C/c2c([N+](=O)[O-])c(=O)n(C)c(=O)n2C)cc1	3	2	-13	6	-2	i	i	1
COc1ccc(F)cc1-c1cc(NC(C)=O)c2ncc(-c3cc(OC)c(OC)c(OC)c3)n2c1	-2	·	-3	-7	·	+	i	0
CC(=O)CC1c2cc(F)ccc2C=C(c2ccsc2)N1c1ccc(C#CC2(O)CCCCC2)cc1 (stereo unspecified)	-3	·	-13	4	·	i	·	·
C/C(CC(=O)Nc1cc(C)ccn1)=N\NC(=O)c1ccc(C)cc1	3	1	7	-5	2	i	·	·
Cn1nnnc1Sc1ncnc2scc(-c3ccccc3)c12	-15	-3	-14	-9	2	·	·	·
COc1cccc(C(=O)N/N=C/c2ccc(OC3CSC3)cc2)c1	1	-2	6	0	2	i	·	·
CCOC(=O)c1cc(C(=O)OCC)c2cc(Br)ccc2n1	1	0	5	4	-10	+	i	0
CCOC(=O)c1c(NC(=O)CNCCOC)sc2c1CCCC2	1	-1	-5	3	-5	i	i	0
COc1ccc([C@H]2Cc3cc(O)cc(O)c3C(=O)O2)cc1O	-6	-2	4	-12	-2	i	·	·
O=C(Cc1ccc(Cl)cc1Cl)NCC1(N2CCOCC2)CCCCC1	3	0	-3	-3	0	i	i	0
SMILES	SENP1 inh	MIN6 prolif	MT1-MMP act inh	NRP1-CendR mod	DAGLB inhibitor	Myeloid diff 2	Myeloid diff	GFP autofluor
COc1cccc(-c2sc3ccccc3c2-c2ccc(OCCN3CCCCC3)cc2)c1	3	-6	-5	8	-10	i	i	0
Cc1ccc(OCCOC(=O)c2cc(S(=O)(=O)N3CCCCC3)ccc2N2CCOCC2)cc1	4	-8	-3	6	-5	+	i	0
O=C(COc1coc(CN2CCCc3ccccc32)cc1=O)Nc1ccc([N+](=O)[O-])cc1	-22	-2	-18	-13	2	+	i	0
C/C(=N\NC(=O)c1ccccc1O)c1ccc(NC(=O)Cc2ccccc2)cc1	1	0	-14	6	1	i	·	·
C=CCNC(=O)COc1ccc(N(C)S(=O)(=O)c2ccc(NC(C)=O)cc2)cc1	2	-3	1	5	0	i	i	0
CC(CN1CCN(C)CC1)OC(=O)c1cccc(Cl)c1 (stereo unspecified)	1	0	-1	3	-3	i	·	·
CCN(CC)c1ccc2cc(C(N)=O)c(=O)oc2c1	-27	1	-14	-39	-6	i	·	·
CC(C)n1c(=S)[nH]c2cc(Cl)ccc21	-1	-2	19	-14	-1	i	·	·
COc1ccc(-n2c(Cc3cccn3C)nnc2SCC(=O)Nc2nc(C)cs2)cc1	-5	-1	-1	-4	4	i	i	0
CCC1(c2ccc(F)cc2)NC(=O)N(CC(=O)N2CCN(S(=O)(=O)c3ccc(C)cc3C)CC2)C1=O (stereo unspecified)	2	·	-6	5	-1	+	i	3
CCc1c(C)nc(SCC(=O)Nc2ccc(Br)cc2)[nH]c1=O	0	-1	-7	-8	2	i	·	·
CCC(=Nc1ccccc1O)C1=C(O)CC(c2ccccc2)CC1=O (stereo unspecified)	-11	-4	-11	5	-1	i	i	6.6*
Cc1cccc(NC(=O)c2ccco2)c1C	0	0	3	4	-6	i	i	0
CCOC(=O)c1c(-c2ccc3ccccc3c2)csc1NC(=O)CCCC(=O)O	3	-3	8	-6	4	i	·	·
CC(C)CC1C(=O)N(Cc2cn(CC3CCCCC3)nn2)CCS(=O)(=O)N1Cc1ccc(-c2ccncc2)cc1 (stereo unspecified)	0	·	-3	-3	1	i	i	0
C=CCOC(=O)C1=C[C@H](C2CCCCC2)C[C@H](OCc2ccc(CO)cc2)O1	3	-3	0	-9	-6	i	·	·
Cc1ccc(C2NNC(=O)C2NC(=O)c2ccccc2)cc1 (stereo unspecified)	1	-1	-2	0	5	i	·	·
Cc1cc(C)n2ncc(C(=O)NCc3cccnc3)c2n1	1	-1	0	8	2	+	i	0

From PubChem
